Assay results taken from ChEMBL document CHEMBL1268933, “Discovery of a vorapaxar analog with increased aqueous solubility” (Bioorg Med Chem Lett, 2010).
pIC50, pKi: −log10 of the molar value. In brackets after ≈: the same amount, converted by molar mass. Activity calls are given as the source filed them. The rule behind the calls is not given here.

Assays:
[1] = target: T1, Proteinase-activated receptor 1 (Homo sapiens, UniProt P25116); assay: Displacement of high affinity TRAP form human platelet PAR1
T1 sequence (P25116 whole entry): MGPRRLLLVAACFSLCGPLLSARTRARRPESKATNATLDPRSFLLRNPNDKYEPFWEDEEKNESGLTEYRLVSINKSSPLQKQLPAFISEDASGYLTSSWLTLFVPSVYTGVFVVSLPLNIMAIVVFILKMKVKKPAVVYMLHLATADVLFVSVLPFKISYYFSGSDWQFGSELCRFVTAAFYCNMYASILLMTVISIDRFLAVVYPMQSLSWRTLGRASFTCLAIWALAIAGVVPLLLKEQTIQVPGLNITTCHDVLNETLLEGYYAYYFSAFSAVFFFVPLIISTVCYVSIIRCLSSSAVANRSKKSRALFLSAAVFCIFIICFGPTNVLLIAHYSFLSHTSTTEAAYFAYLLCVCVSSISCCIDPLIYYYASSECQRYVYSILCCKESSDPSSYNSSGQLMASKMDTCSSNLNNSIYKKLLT
Outline: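 Radioligand binding using human platelet membranes as PAR-1 source and tritiated haTRAP as radioligand; run in duplicate, compounds of high interest repeated n≥5 (SD 20%); Ki reported.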

[2] = Kinetic solubility of the compound; assay type: physicochemical
Outline: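 Kinetic solubility: DMSO serial dilutions added to 10 mM phosphate buffer pH 7.4, equilibrated 30 min at room temperature; precipitate detected by nephelometry; solubility taken as highest concentration not scattering light.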

[3] = Cmax in rat; assay type: ADME, organism-based; conditions: in vivo
Outline: (§1)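 High-throughput format rat pharmacokinetic screen; plasma AUC and Cmax determined.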

[4] = AUC in rat; assay type: ADME, organism-based; conditions: plasma; outline: as §1
[5] = Equilibrium solubility of the compound after 24 hrs; assay type: physicochemical
Cytochrome P450 2C19 = Cytochrome P450 2C19 (Homo sapiens, UniProt P33261); assay: Inhibition of CYP2C19; assay type: ADME
Outline: (§2)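 CYP3A4, CYP2D6, CYP2C9 and CYP2C19 inhibition tested under both co-incubation and pre-incubation conditions; IC50 determined.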

Cytochrome P450 2D6 = Cytochrome P450 2D6 (Homo sapiens, UniProt P10635); assay: Inhibition of CYP2D6; assay type: ADME; outline: as §2
[6] = Tmax in monkey at 0.1 mg/kg, po; assay type: ADME, organism-based, Macaca mulatta; set-up: dose 0.1 mg/kg, route oral; conditions: rhesus monkey, in vivo
Platelet [7] = assay: Ex-vivo inhibition of PAR1-mediated aggregation of high affinity TRAP-stimulated cynomolgus monkey platelet at 0.1 mg/kg, po administered as single dose measured after 24 hrs; assay type: functional; conditions: Macaca fascicularis
Outline: (§3)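 Cynomolgus monkeys (n = 3) given single oral dose of 0.1 or 0.3 mg/kg; ex vivo haTRAP-induced platelet aggregation measured at time points out to 24 h.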

[8] = target: T2, PXR (nuclear receptor subfamily 1 group I member 2) (Homo sapiens, UniProt O75469); assay: Induction of human PXR at 10 uM
T2 sequence (O75469 whole entry): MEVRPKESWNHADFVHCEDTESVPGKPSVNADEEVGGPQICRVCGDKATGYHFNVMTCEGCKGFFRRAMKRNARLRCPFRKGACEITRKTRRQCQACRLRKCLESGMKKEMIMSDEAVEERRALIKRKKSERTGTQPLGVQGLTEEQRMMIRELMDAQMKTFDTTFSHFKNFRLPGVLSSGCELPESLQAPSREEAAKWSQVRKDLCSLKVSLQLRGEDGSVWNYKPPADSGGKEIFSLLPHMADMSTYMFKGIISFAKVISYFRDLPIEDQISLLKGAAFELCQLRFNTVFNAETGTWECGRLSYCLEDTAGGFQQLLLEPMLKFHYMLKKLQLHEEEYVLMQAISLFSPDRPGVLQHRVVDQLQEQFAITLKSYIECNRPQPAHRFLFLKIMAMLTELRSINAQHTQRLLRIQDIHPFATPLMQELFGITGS

Cytochrome P450 2C9 = Cytochrome P450 2C9 (Homo sapiens, UniProt P11712); assay: Inhibition of CYP2C9; assay type: ADME; outline: as §2
Rhesus monkey = assay: Antithrombotic activity in monkey Folts model; assay type: functional, organism-based; conditions: Macaca mulatta
Outline: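 Folts thrombosis model in anesthetized monkeys; escalating doses given intravenously in sequence to the same animal, alone or with ADP antagonist cangrelor; inhibition of cyclic flow reductions monitored.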

[9] = AUC (0 to 24 hrs) in monkey at 0.1 mg/kg, po; assay type: ADME, organism-based, Macaca mulatta; set-up: time < 24 hr, dose 0.1 mg/kg, route oral; conditions: rhesus monkey, plasma
[10] = Cmax in monkey at 1 mg/kg, po; assay type: ADME, organism-based, Macaca mulatta; set-up: dose 1 mg/kg, route oral; conditions: rhesus monkey, in vivo
Cytochrome P450 3A4 = Cytochrome P450 3A4 (Homo sapiens, UniProt P08684); assay: Inhibition of CYP3A4; assay type: ADME; outline: as §2
Platelet [11] = assay: Ex-vivo inhibition of PAR1-mediated aggregation of high affinity TRAP-stimulated cynomolgus monkey platelet at 0.3 mg/kg, po administered as single dose measured after 24 hrs; assay type: functional, organism-based; set-up: dose 0.3 mg/kg; conditions: Macaca fascicularis; outline: as §3
[12] = Permeability across human Caco-2 cell membrane; assay type: ADME, cell-based; conditions: read-out: permeability
Platelet [13] = assay: Ex-vivo inhibition of PAR1-mediated aggregation of high affinity TRAP-stimulated cynomolgus monkey platelet at 0.1 mg/kg, po administered as single dose measured up to 6 hrs; assay type: functional, organism-based; set-up: dose 0.1 mg/kg; conditions: Macaca fascicularis; outline: as §3
[14] = Cmax in monkey at 0.1 mg/kg, po; assay type: ADME, organism-based, Macaca mulatta; set-up: dose 0.1 mg/kg, route oral; conditions: rhesus monkey, in vivo
[15] = Tmax in monkey at 1 mg/kg, po; assay type: ADME, organism-based, Macaca mulatta; set-up: dose 1 mg/kg, route oral; conditions: rhesus monkey, in vivo
[16] = AUC (0 to 24 hrs) in monkey at 1 mg/kg, po; assay type: ADME, organism-based, Macaca mulatta; set-up: time < 24 hr, dose 1 mg/kg, route oral; conditions: rhesus monkey, plasma

Sequence of Cytochrome P450 3A4 (P08684 whole entry): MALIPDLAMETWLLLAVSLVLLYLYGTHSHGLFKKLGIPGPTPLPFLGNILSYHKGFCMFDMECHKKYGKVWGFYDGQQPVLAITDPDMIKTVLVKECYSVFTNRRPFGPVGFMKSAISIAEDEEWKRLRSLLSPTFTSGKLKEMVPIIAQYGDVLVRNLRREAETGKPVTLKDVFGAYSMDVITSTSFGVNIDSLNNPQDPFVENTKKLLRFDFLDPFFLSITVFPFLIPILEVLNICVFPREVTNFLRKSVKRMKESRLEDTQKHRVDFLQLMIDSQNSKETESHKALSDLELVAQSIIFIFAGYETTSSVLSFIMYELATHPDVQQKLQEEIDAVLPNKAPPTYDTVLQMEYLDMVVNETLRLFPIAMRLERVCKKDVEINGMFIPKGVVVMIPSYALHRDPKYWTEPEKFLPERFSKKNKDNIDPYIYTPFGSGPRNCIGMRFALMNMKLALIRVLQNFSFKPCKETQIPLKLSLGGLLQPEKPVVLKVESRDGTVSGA
Sequence of Cytochrome P450 2C9 (P11712 whole entry): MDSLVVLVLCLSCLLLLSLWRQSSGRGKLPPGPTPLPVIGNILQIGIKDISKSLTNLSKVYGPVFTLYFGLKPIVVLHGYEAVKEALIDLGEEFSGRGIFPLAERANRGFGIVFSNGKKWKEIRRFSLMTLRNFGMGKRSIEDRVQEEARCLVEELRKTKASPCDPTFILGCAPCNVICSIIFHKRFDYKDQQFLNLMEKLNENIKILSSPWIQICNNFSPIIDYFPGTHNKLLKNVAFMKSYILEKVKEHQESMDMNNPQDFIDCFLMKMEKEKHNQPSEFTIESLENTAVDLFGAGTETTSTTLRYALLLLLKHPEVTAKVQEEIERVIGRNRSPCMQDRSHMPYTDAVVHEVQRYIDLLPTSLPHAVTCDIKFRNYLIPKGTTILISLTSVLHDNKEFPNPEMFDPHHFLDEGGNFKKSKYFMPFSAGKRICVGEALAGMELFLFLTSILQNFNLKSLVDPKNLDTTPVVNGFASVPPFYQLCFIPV
Sequence of Cytochrome P450 2D6 (P10635 whole entry): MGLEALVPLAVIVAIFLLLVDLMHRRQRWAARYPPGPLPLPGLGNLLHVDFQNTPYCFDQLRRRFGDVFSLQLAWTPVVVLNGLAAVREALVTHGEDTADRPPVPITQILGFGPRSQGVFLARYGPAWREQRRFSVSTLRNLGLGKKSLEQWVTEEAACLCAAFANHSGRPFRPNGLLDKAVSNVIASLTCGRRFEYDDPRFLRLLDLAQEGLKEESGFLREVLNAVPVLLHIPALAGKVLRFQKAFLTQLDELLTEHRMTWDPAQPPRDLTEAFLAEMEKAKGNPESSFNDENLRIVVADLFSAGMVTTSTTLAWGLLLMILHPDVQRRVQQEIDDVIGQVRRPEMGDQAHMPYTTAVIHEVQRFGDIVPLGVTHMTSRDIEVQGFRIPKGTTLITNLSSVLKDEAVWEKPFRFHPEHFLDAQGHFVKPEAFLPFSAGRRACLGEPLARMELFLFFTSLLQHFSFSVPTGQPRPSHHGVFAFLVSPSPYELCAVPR
Sequence of Cytochrome P450 2C19 (P33261 whole entry): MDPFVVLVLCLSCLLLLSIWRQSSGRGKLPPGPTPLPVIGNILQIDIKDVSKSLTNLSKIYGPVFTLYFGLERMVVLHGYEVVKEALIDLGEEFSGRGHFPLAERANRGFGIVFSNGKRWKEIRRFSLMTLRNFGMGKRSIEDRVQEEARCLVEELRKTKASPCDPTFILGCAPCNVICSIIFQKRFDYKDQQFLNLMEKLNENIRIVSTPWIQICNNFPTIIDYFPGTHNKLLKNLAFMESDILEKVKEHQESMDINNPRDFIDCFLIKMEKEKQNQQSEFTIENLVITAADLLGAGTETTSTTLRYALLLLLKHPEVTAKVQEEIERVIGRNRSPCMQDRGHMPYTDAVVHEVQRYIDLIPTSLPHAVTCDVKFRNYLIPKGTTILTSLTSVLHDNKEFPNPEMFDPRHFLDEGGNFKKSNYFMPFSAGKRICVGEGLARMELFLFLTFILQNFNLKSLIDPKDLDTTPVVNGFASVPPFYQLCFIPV

| Structure (SMILES) | pKi [1] | solubility kinetic [2] | Cmax [3] | AUC [4] | further results |
| --- | --- | --- | --- | --- | --- |
| CCOC(=O)N[C@@H]1CC[C@@H]2[C@@H](C1)C[C@H]1C(=O)O[C@H](C)[C@H]1[C@H]2/C=C/c1ccc(-c2ccc(C)cn2)cn1 | 7.38 |  |  |  |  |
| CCOC(=O)N[C@@H]1CC[C@@H]2[C@@H](C1)C[C@H]1C(=O)O[C@H](C)[C@H]1[C@H]2/C=C/c1ccc(-c2nccs2)cn1 | 7.12 |  |  |  |  |
| CCOC(=O)N[C@@H]1CC[C@@H]2[C@@H](C1)C[C@H]1C(=O)O[C@H](C)[C@H]1[C@H]2/C=C/c1ccc(-c2ccoc2)cn1 | 7.21 | 12 µM (≈ 5.57 µg/mL) |  |  |  |
| CCOC(=O)N[C@@H]1CC[C@@H]2[C@@H](C1)C[C@H]1C(=O)O[C@H](C)[C@H]1[C@H]2/C=C/c1ccc(-c2cccnc2)cn1 | 6.62 |  |  |  |  |
| CCOC(=O)N[C@@H]1CC[C@@H]2[C@@H](C1)C[C@H]1C(=O)O[C@H](C)[C@H]1[C@H]2/C=C/c1ccc(-c2ccncc2)cn1 | 6.60 |  |  |  |  |
| CCOC(=O)N[C@@H]1CC[C@@H]2[C@@H](C1)C[C@H]1C(=O)O[C@H](C)[C@H]1[C@H]2/C=C/c1ccc(-c2cncnc2)cn1 | 6.47 |  |  |  |  |
| CCOC(=O)N[C@@H]1CC[C@@H]2[C@@H](C1)C[C@H]1C(=O)O[C@H](C)[C@H]1[C@H]2/C=C/c1ccc(-c2ccccn2)cn1 | 7.72 | 75 µM (≈ 35.7 µg/mL) | 3.07 µg/mL | 10.1 µg·h/mL | pIC50 (Cytochrome P450 2C19): < 4.52; pIC50 (Cytochrome P450 2D6): < 4.52; solubility thermodynamic at 24 h [5]: 67 µM (≈ 31.9 µg/mL); Tmax [6]: 60 min; inhibition in vivo at 0.1 mg/kg (Platelet [7]): 70%; induction at 10 µM [8]: 0.13%; pIC50 (Cytochrome P450 2C9): < 4.52; Activity (Rhesus monkey): Dose-dependent effect; AUC(0-t) at 24 h [9]: 0.05 µg·h/mL; Cmax [10]: 0.236 µg/mL; pIC50 (Cytochrome P450 3A4): < 4.52; inhibition (Platelet [11]): Active; Papp [12]: 283 nm/s; inhibition (Platelet [13]): Active; Cmax [14]: 0.016 µg/mL; Tmax [15]: 30 min; AUC(0-t) at 24 h [16]: 2.52 µg·h/mL |
| CCOC(=O)N[C@@H]1CC[C@@H]2[C@@H](C1)C[C@H]1C(=O)O[C@H](C)[C@H]1[C@H]2/C=C/c1ccc(-c2cc(C)ccn2)cn1 | 6.84 |  |  |  |  |

The next molecules have a higher pKi [1] than those just listed; values first:

| pKi [1] | solubility kinetic [2] | Cmax [3] | AUC [4] | Structure (SMILES) | further results |
| --- | --- | --- | --- | --- | --- |
| 7.92 | < 5 µM | 0.368 µg/mL | 0.319 µg·h/mL | CCOC(=O)N[C@@H]1CC[C@@H]2[C@@H](C1)C[C@H]1C(=O)O[C@H](C)[C@H]1[C@H]2/C=C/c1ccc(-c2cccc(OC)c2)cn1 |  |
| 8.10 | < 5 µM | 0.974 µg/mL | 3.06 µg·h/mL | CCOC(=O)N[C@@H]1CC[C@@H]2[C@@H](C1)C[C@H]1C(=O)O[C@H](C)[C@H]1[C@H]2/C=C/c1ccc(-c2cccc(F)c2)cn1 [VORAPAXAR] | solubility thermodynamic at 24 h [5]: 2.8 µM (≈ 1.38 µg/mL) |
| 7.82 | 12 µM (≈ 6 µg/mL) | 1.57 µg/mL | 5.22 µg·h/mL | CCOC(=O)N[C@@H]1CC[C@@H]2[C@@H](C1)C[C@H]1C(=O)O[C@H](C)[C@H]1[C@H]2/C=C/c1ccc(-c2ccccc2C#N)cn1 |  |
